Experimental data as given in ChEMBL document CHEMBL1140400, “Synthesis and anthelmintic properties of arylquinolines with activity against drug-resistant nematodes” (2005).

Columns and labels:
Type in all cases: functional
[1] = test system: Haemonchus contortus; assay: Lethal dose against Haemonchus contortus VSRG (benzimidazole resistant) using NemaTox assay
Summary of the method: (§1)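 Larval development assay in agar matrix: 80–100 nematode eggs per well with compound at twofold serial dilutions from 100 μg/mL downward; wells supplemented with nutrient medium, incubated at 26 °C until control larvae reached the L3 stage. Day 5 qualitative larval assessment; LD99 taken as lowest concentration inhibiting development in 99% of larvae present.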

[2] = test system: Haemonchus contortus; assay: Lethal dose against Haemonchus contortus (susceptible) using NemaTox assay; summary of the method: as §1
[3] = test system: Haemonchus contortus; assay: Lethal dose against Haemonchus contortus CAVR (ivermectin resistant) using NemaTox assay; summary of the method: as §1
[4] = test system: Haemonchus contortus; assay: Lethal dose against Haemonchus contortus Lawes ( levamisole and benzimidazole resistant) using NemaTox assay; summary of the method: as §1
[5] = test system: Haemonchus contortus; assay: Lethal dose against Haemonchus contortus using NemaTox assay; summary of the method: as §1
[6] = test system: Trichostrongylus colubriformis; assay: Lethal dose against Trichostrongylus colubriformis using NemaTox assay; summary of the method: as §1
[7] = test system: Teladorsagia circumcincta; assay: Lethal dose against Ostertagia circumcincta using NemaTox assay; summary of the method: as §1

SMILES	LD99 [1]	LD99 [2]	LD99 [3]	LD99 [4]	LD99 [5]	LD99 [6]	LD99 [7]
c1ccc2[nH]c(-c3cscn3)nc2c1 [THIABENDAZOLE]	5 µg/mL	0.16 µg/mL	0.16 µg/mL	5 µg/mL			
COc1cc(OC)c2c(C)cc(C)cc2n1					25 µg/mL		
c1ccc([C@H]2CN3CCSC3=N2)cc1 [LEVAMISOLE]	1.6 µg/mL	1.6 µg/mL	0.78 µg/mL	>100 µg/mL			
COc1cc(Cl)nc2ccccc12					25 µg/mL		
COc1cc(OC)c2cc(Cl)ccc2n1	13 µg/mL	13 µg/mL	6.3 µg/mL	8.8 µg/mL	12.5 µg/mL	25 µg/mL	13 µg/mL
COc1cc(OC)c2cccc(-c3ccccc3)c2n1	4.4 µg/mL	6.3 µg/mL	3.1 µg/mL	6.3 µg/mL	12.5 µg/mL	50 µg/mL	6.3 µg/mL
COc1nc2ccccc2c(OC)c1-c1ccccc1					25 µg/mL		
COc1ccc(-c2cccc3c(OC)cc(OC)nc23)cc1	6.3 µg/mL	6.3 µg/mL	3.1 µg/mL	3.1 µg/mL	12.5 µg/mL	6.3 µg/mL	3.1 µg/mL
COc1cc(OC)c2cc(-c3ccccc3)ccc2n1	3.1 µg/mL	3.1 µg/mL	3.1 µg/mL	3.1 µg/mL	3.1 µg/mL	6.3 µg/mL	3.1 µg/mL
COc1ccc(-c2ccc3nc(OC)cc(OC)c3c2)cc1	2.2 µg/mL	3.1 µg/mL	1.6 µg/mL	1.6 µg/mL	3.1 µg/mL	3.1 µg/mL	3.1 µg/mL
